Laboratory results: ChEMBL document CHEMBL6177914, “Human microbiome derived synthetic antimicrobial peptides with activity against Gram-negative, Gram-positive, and antibiotic resistant bacteria” (RSC Med Chem, 2025)
In brackets after ≈: the same amount, converted by molar mass. Activity calls are given as the source filed them. The rule behind the calls is not given here.

Columns and labels:
Staphylococcus aureus [1] = test: Antibacterial activity against Staphylococcus aureus ATCC 25923 assessed as reduction in colony forming units at MIC concentration measured after 2 hrs by time-kill kinetic analysis; type: functional
How it was run: (§1)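 Samples (5 µL) taken at 0, 1, 2, 4, 6, 12, 18 and 24 h, tenfold diluted in 0.85% NaCl, and plated on TSA overnight at 37 °C for CFU counts. Two independent duplicates.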

Staphylococcus aureus [2] = test: Antibacterial activity against Staphylococcus aureus ATCC 25923 assessed as reduction in surviving bacteria at MIC concentration measured after 12 hrs by time-kill kinetic analysis; type: functional; how it was run: as §1
Enterococcus faecium [3] = test: Antibacterial activity against vancomycin resistant Enterococcus faecium BAA 2317 assessed as inhibition of bacterial growth incubated for 24 hrs by absorbance based microplate reader analysis; type: functional
How it was run: (§2)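 Broth microdilution. A single colony was grown 24 h in its recommended broth, then diluted 1:10 000 in the same medium. Peptide serial dilutions were added from DMSO stock at 4 µL per 196 µL inoculated medium. Plates were incubated aerobically or anaerobically as each pathogen requires, at 37 °C for 24 h, and OD600 was read. MIC was the lowest concentration giving 100% growth inhibition. Duplicate wells; assay repeated five times independently.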

Staphylococcus aureus [4] = test: Antibacterial activity against Staphylococcus aureus ATCC 25923 assessed as reduction in bacterial growth at MIC concentration measured after 24 hrs by time-kill kinetic analysis; type: functional, organism-based; how it was run: as §1
Staphylococcus aureus [5] = test: Antibacterial activity against Staphylococcus aureus ATCC 25923 assessed as inhibition of bacterial growth incubated for 24 hrs by absorbance based microplate reader analysis; type: functional; settings: read-out: MIC100
How it was run: as §2, with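 “read.” for “read. MIC was the lowest concentration giving 100% growth inhibition.”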

Staphylococcus aureus [6] = test: Antibacterial activity against methicillin resistant Staphylococcus aureus BAA 2313 assessed as inhibition of bacterial growth incubated for 24 hrs by absorbance based microplate reader analysis; type: functional
How it was run: as §2, with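 “read.” for “read. MIC was the lowest concentration giving 100% growth inhibition.”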

[7] = Retention time of compound by RP-HPLC analysis; type: physicochemical
How it was run: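 Analytical reversed-phase HPLC.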

Staphylococcus aureus [8] = test: Bactericidal activity against methicillin resistant Staphylococcus aureus BAA 2313 assessed as inhibition of bacterial growth at MIC concentration incubated for 48 hrs by broth microdilution assay; type: functional, organism-based
How it was run: (§3)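 Plates were incubated 48 h at 37 °C and examined for colonies. A fidaxomicin-treated culture at 1 µM served as the control.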

Listeria monocytogenes = test: Bactericidal activity against Listeria monocytogenes ATCC 15313 assessed as inhibition of bacterial growth at MIC concentration incubated for 48 hrs by broth microdilution assay; type: functional, organism-based
How it was run: (§4)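 From broth-microdilution wells showing no growth, 10 µL was spotted onto agar and incubated 48 h at 37 °C. Plates were inspected for colonies. Fidaxomicin at 1 µM served as control.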

Clostridioides difficile [9] = test: Bactericidal activity against Clostridium difficile ATCC 43602 assessed as inhibition of bacterial growth at MIC concentration incubated for 48 hrs by broth microdilution assay; type: functional, organism-based; how it was run: as §4
Escherichia coli = test: Bactericidal activity against Escherichia coli ATCC 33694 assessed as inhibition of bacterial growth at MIC concentration incubated for 48 hrs by broth microdilution assay; type: functional, organism-based; how it was run: as §4
Pseudomonas aeruginosa [10] = test: Bactericidal activity against Pseudomonas aeruginosa BAA 1744 assessed as inhibition of bacterial growth at MIC concentration incubated for 48 hrs by broth microdilution assay; type: functional, organism-based; how it was run: as §4
Staphylococcus aureus [11] = test: Bactericidal activity against Staphylococcus aureus ATCC 25923 assessed as inhibition of bacterial growth at MIC concentration incubated for 48 hrs by broth microdilution assay; type: functional, organism-based; how it was run: as §4
Salmonella enterica [12] = test: Bactericidal activity against Salmonella enterica ATCC 13314 assessed as inhibition of bacterial growth at MIC concentration incubated for 48 hrs by broth microdilution assay; type: functional, organism-based; how it was run: as §4
Salmonella enterica [13] = test: Antibacterial activity against Salmonella enterica ATCC 13314 assessed as inhibition of bacterial growth incubated for 24 hrs by absorbance based microplate reader analysis; type: functional
How it was run: (§5)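 Broth microdilution. An overnight single-colony culture in recommended broth was diluted 1:10 000, and peptide serial dilutions in DMSO were added (4 µL into 196 µL). Plates incubated 24 h at 37 °C, aerobic or anaerobic as required, then OD600 read. Inhibition was calculated against pathogen-only and blank wells.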

Caco-2 [14] = test: Anti-inflammatory activity in human Caco-2 cells infected with Clostridium difficile ATCC 43602 assessed as reduction in IL-8 level at MIC concentration by ELISA relative to control; type: functional; design: scale not given: the % may be the effect or the level left
How it was run: (§6)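 Caco-2 cells grown in DMEM + 10% FBS, 37 °C, 5% CO2, to 90% confluence, then seeded 30 000 cells/well and held 24 h. C. difficile was grown overnight anaerobically in meat broth, washed in PBS, and 1 µL of 0.5 OD600 culture added per 300 µL medium. […] Cytokine in supernatant measured by ELISA; three independent replicates.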

Enterococcus faecium [15] = test: Bactericidal activity against vancomycin resistant Enterococcus faecium BAA 2317 assessed as inhibition of bacterial growth at MIC concentration incubated for 48 hrs by broth microdilution assay; type: functional, organism-based; how it was run: as §3
Pseudomonas aeruginosa [16] = test: Antibacterial activity against Pseudomonas aeruginosa BAA 1744 assessed as inhibition of bacterial growth incubated for 24 hrs by absorbance based microplate reader analysis; type: functional; settings: read-out: MIC100; how it was run: as §5
Staphylococcus aureus [17] = test: Induction of morphological changes in Staphylococcus aureus ATCC 25923 assessed as leakage of intracellular content at MIC concentration by transmission electron microscopic analysis; type: functional, organism-based
How it was run: (§7)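 Cells were pelleted at 4 °C, washed in 0.1 M PBS pH 7.2, and fixed overnight (4% formaldehyde, 1.25% glutaraldehyde, ruthenium red). Post-fixed in 1% OsO4, dehydrated through ethanol, embedded in epoxy resin and imaged by TEM.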

Staphylococcus aureus [18] = test: Induction of morphological changes in Staphylococcus aureus ATCC 25923 assessed as cell wall lysis at MIC concentration by transmission electron microscopic analysis; type: functional, organism-based; how it was run: as §7
Staphylococcus aureus [19] = test: Induction of morphological changes in Staphylococcus aureus ATCC 25923 assessed as fragmentation of intracellular content at MIC concentration by transmission electron microscopic analysis; type: functional, organism-based; how it was run: as §7
Caco-2 [20] = test: Anti-inflammatory activity in human Caco-2 cells infected with Clostridium difficile ATCC 43602 assessed as reduction in TNFalpha level at MIC concentration by ELISA relative to control; type: functional; design: scale not given: the % may be the effect or the level left; how it was run: as §6
Staphylococcus aureus [21] = test: Induction of morphological changes in Staphylococcus aureus ATCC 25923 assessed as detachment of pieces from cell wall at MIC concentration by transmission electron microscopic analysis; type: functional, organism-based; how it was run: as §7
Staphylococcus aureus [22] = test: Induction of morphological changes in Staphylococcus aureus ATCC 25923 assessed as disintegration of cells at MIC concentration by transmission electron microscopic analysis; type: functional, organism-based; how it was run: as §7
Staphylococcus aureus [23] = test: Induction of morphological changes in Staphylococcus aureus ATCC 25923 assessed as deformation of cells at MIC concentration by transmission electron microscopic analysis; type: functional, organism-based; how it was run: as §7
Clostridioides difficile [24] = test: Antibacterial activity against Clostridium difficile ATCC 43602 assessed as inhibition of bacterial growth incubated for 24 hrs by absorbance based microplate reader analysis; type: functional; settings: read-out: MIC100

CC1(C)S[C@@H]2[C@H](NC(=O)[C@H](N)c3ccc(O)cc3)C(=O)N2[C@H]1C(=O)O [AMOXICILLIN]
Activity (Staphylococcus aureus [1]): 4 log10CFU/ml | Activity (Staphylococcus aureus [2]): 5 log10CFU/ml | MIC (Enterococcus faecium [3]; read-out: MIC100): 35 µM (≈ 12.8 µg/mL) | Activity (Staphylococcus aureus [4]): Active | MIC (Staphylococcus aureus [5]): 5 µM (≈ 1.83 µg/mL) | MIC (Staphylococcus aureus [6]; read-out: MIC100): 35 µM (≈ 12.8 µg/mL)

H-SGGIGPLVIP-NH2
Retention_time [7]: 13.82 min | Activity (Staphylococcus aureus [8]): Active | Activity (Enterococcus faecium [3]): inactive | Activity (Listeria monocytogenes): Active | Activity (Clostridioides difficile [9]): Active | Activity (Escherichia coli): Active | Activity (Pseudomonas aeruginosa [10]): Active | Activity (Staphylococcus aureus [11]): Active | Activity (Salmonella enterica [12]): Active | Activity (Salmonella enterica [13]): inactive | Activity (Caco-2 [14]): 6% | Activity (Enterococcus faecium [15]): Active | Activity (Staphylococcus aureus [6]): inactive

H-LSKISGGIGPLVIPV-NH2
Retention_time [7]: 14.51 min | MIC (Pseudomonas aeruginosa [16]): 9.3 µM | Activity (Staphylococcus aureus [8]): Active | Activity (Staphylococcus aureus [1]): 2 log10CFU/ml | Activity (Staphylococcus aureus [2]): 5 log10CFU/ml | Activity (Listeria monocytogenes): Active | Activity (Staphylococcus aureus [17]): Active | Activity (Clostridioides difficile [9]): Active | Activity (Staphylococcus aureus [18]): Active | Activity (Staphylococcus aureus [19]): Active | Activity (Escherichia coli): Active | Activity (Pseudomonas aeruginosa [10]): Active | Activity (Caco-2 [20]): 10% | Activity (Staphylococcus aureus [11]): Active | Activity (Salmonella enterica [12]): Active | Activity (Staphylococcus aureus [21]): Active | Activity (Staphylococcus aureus [22]): Active | Activity (Salmonella enterica [13]): inactive | Activity (Staphylococcus aureus [23]): Active | Activity (Staphylococcus aureus [4]): Active | Activity (Enterococcus faecium [15]): Active | MIC (Clostridioides difficile [24]): 0.9 µM
